# This is a sample that favours compounds with a hit; in the whole collection about 2% have one here.
# CHRM5 PAM: CHRM5 positive allosteric modulation | CHO-K1 hM5, Fluo-8 calcium, ACh EC20 PAM; 0% = ACh EC20, 100% = ACh EC100 | activation, % at 3 µM | actives 0.3% (n = 360,000) | AID 624038;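 active = activation above the run cutoff, the mean activation of all test compounds plus 3 SD, cut at about 18% in these data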
#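 System: CHO-K1 hM5 cells. Reagent: acetylcholine, EC20 level. Compound dosing: single dose, 3 µM nominal final test concentration. Timing: Post-acetylcholine fluorescence recording 140 s. Detection: Fluo-8 calcium fluorescence. Read-out: % activation, ACh-normalized. Benchmarks: ACh EC20 and EC100 wells. Repeats: singlicate, one well per test compound.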
# CHRM1 antagonist: antagonists of human M1 muscarinic receptor | P11229 | CHO-K1 hM1, Fluo-8 calcium fluorescence, ACh EC80 antagonist | inhibition, % at 3 µM | actives 1.3% (n = 360,000) | AID 588852;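 active = percent inhibition above its own plate's cutoff, namely the mean of that plate's compound wells plus 3 SD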;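 also: peak over basal fluorescence ratio during 140 s after agonist addition; 0% = ACh EC80 plus DMSO and 100% = DMSO alone without agonist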
# Target sequence (P11229 whole entry, looked up): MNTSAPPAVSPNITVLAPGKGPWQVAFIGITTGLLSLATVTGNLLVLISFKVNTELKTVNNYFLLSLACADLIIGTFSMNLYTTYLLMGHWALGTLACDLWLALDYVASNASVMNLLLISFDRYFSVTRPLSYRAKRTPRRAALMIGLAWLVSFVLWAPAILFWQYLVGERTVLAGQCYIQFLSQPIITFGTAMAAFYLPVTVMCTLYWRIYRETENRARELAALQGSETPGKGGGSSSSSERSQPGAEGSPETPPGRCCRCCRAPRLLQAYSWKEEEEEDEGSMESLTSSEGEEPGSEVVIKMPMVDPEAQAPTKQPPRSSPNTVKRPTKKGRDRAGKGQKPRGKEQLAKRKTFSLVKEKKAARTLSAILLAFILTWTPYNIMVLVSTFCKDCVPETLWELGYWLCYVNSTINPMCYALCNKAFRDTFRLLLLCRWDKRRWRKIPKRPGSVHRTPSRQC
# CHRM1 PAM: potentiates human M1 receptor response to acetylcholine. activation, % at 3 µM. P11229. actives 0.088% (n = 360,000). CHO-K1 hM1, Fluo-8 calcium fluorescence, ACh EC20; 0% = ACh EC20, 100% = maximal ACh; in the data active = activation above about 19%, passing the limit was not always enough
# CHRM5 agonist: CHRM5 agonism in calcium assay; P08912; CHO-K1 hM5 cells, Fluo-8 calcium fluorescence; 0% DMSO wells, 100% maximal acetylcholine response; activation, % at 3 µM; actives 0.19% (n = 360,000);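 active = activation above the run's mean over test compounds plus 3 SD, cut at about 23% in these data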;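 also: signal is peak over basal fluorescence ratio across the kinetic read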
# M1 ag: human M1 muscarinic receptor agonism; P11229; activation, % at 3 µM; CHO-K1 hM1, Fluo-8 calcium fluorescence, agonist mode; 0% DMSO, 100% acetylcholine EC100; actives 0.33% (n = 360,000);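 active = activation above the run's mean compound activation plus 3 SD, cut at about 16% in these data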;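 also: peak over basal fluorescence ratio within a 140 s kinetic read after compound addition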
# CHRM5 antagonist: CHRM5 antagonism in calcium assay | CHO-hM5 cells, Fluo-8 calcium fluorescence, ACh EC80 | P08912 | actives 0.59% (n = 360,000) | inhibition, % at 3 µM | AID 624040;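 active = inhibition above a per-plate cutoff, the mean of that plate's test compounds plus 3 SD, cut at about 27% in these data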;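 also: 0% = acetylcholine EC80 with DMSO and 100% = DMSO without agonist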
# * hit, by the source's call; x = not tested or not shown.
SMILES,CHRM5 PAM,CHRM1 antagonist,CHRM1 PAM,CHRM5 agonist,M1 ag,CHRM5 antagonist
CN(C)Cc1cn(CC[C@@H]2CC[C@@H](NC(=O)Nc3ccccc3F)[C@@H](CO)O2)nn1,10.2,x,x,0.2,x,-7.3
Cc1ccccc1OCC(=O)Nc1ccccc1NC(=O)c1ccco1,-2.3,1.1,1.2,-1.9,-5.1,10.1
CCCCn1c(N)c(N(CC)C(=O)c2ccc(Cl)c(Cl)c2)c(=O)[nH]c1=O,-8.1,-1.7,6.2,-3.3,-3.6,28.0*
COc1ccc(-c2cc(C(F)F)n3ncc(C(=O)N4CCSCC4)c3n2)cc1,-3.0,27.3*,-9.4,-5.3,-5.0,-1.0
COc1ccc(/C=C/C(=O)NC(=S)NNC(=O)c2cccs2)cc1,2.5,9.5,-9.6,5.1,21.2*,3.5
Cc1ccc(C(c2sc3nc(C)nn3c2O)N2CC(C)OC(C)C2)cc1 (centres undefined),3.9,-3.7,2.4,-7.2,-4.6,-4.2
O=C(CC1CCC1)Nc1cccc2c([N+](=O)[O-])cccc12,-11.2,-23.3,19.4,-6.7,-2.5,27.5*
Cc1ccc(C(=O)N2CCC(C(=O)c3ccc(F)cc3)CC2)cc1,-3.3,0.8,2.6,0.9,-1.6,2.0
CCc1ccc(NS(=O)(=O)c2c(C)noc2C)cc1,-10.2,39.9*,-22.2,-10.8,-5.3,1.6
COC(=O)[C@@]12C[C@@H](CC(=O)NCc3cccc4ccccc34)C(=O)N(Cc3ccccc3)C1=CCC(C)(C)C2,-4.5,x,x,-0.4,x,6.3
O=C(NCc1ccccc1Cl)c1[nH]c(C(F)(F)F)nc1-c1ccccc1,-7.8,-30.4,-1.3,9.3,6.6,1.7
CCCCc1c(-c2cccc(Br)c2)ncn1CCc1ccccc1OC,-19.1,x,x,-2.4,x,2.5
O=Cc1ccc(-c2ccccc2C(=O)O)o1,-5.3,4.6,11.1,-0.3,-0.1,11.2
Clc1ccc(CN2CCC(Cc3ccccc3)CC2)cc1,-9.8,44.8*,-27.8,-7.7,-14.8,9.9
N#CC1(CCCN2CCCCC2)c2ccccc2CCc2ccccc21,-36.0,67.7*,-24.6,-17.4,-5.1,26.9
Cc1nc2nc(SCC(=O)NCCCN3CCCC3)nn2c(C)c1Cc1ccccc1Cl,-14.9,81.2*,-36.8,-8.7,-12.4,26.3
O=C(NC1CCCC1)C1c2ccccc2OCC(=O)N1Cc1ccco1 (centres undefined),2.3,x,x,0.4,x,-2.3
CCCc1c(-c2ccc(F)cc2)ncn1Cc1ccccc1OC,-5.1,x,x,-4.8,x,9.9
Cc1ccccc1OCCCc1c(C)n[nH]c1C,-10.8,-0.3,-0.6,-5.0,-6.9,-2.3
CCC1CCCCN1CCCNC(=O)CSc1nc2nc(C)c(Cc3ccc(C)cc3)c(C)n2n1 (centres undefined),-8.6,68.9*,-36.3,-8.0,-13.0,8.4
c1ccc(-c2cc(-c3nc4ccccc4[nH]3)c3ccccc3n2)cc1,-18.2,27.6,-15.6,0.0,-5.8,28.6*
O=C(Nc1ccc(Br)cc1)Nc1ccccc1F,-11.1,-2.2,-1.7,2.5,-3.1,0.6
CCOC(=O)c1nnc(-c2ccccc2)nc1Sc1ccccc1Cl,-1.9,10.9,-6.6,0.3,-3.1,29.2*
CCOC(=O)C1=C(C)Nc2ccccc2N/C1=N\S(=O)(=O)c1cccc(Cl)c1,-4.4,-0.4,-0.3,3.2,-1.1,10.1
CCOC(=O)c1nnc(-c2ccc(C)cc2)nc1Sc1cccc(Cl)c1,-0.8,-7.5,1.9,-3.1,-3.7,-1.0
Cc1cc(Cl)c(S(=O)(=O)N2CCN(c3ccccn3)CC2)cc1OCC(=O)NC1CCCCC1,-14.3,26.4*,-12.8,2.0,-0.8,17.3
Cc1ccc(C)c(N2CCN(C3C(=O)Nc4ccccc4-n4nnnc43)CC2)c1 (centres undefined),-1.4,x,x,8.9,x,-1.7
COc1ccccc1-c1cc(NC=O)c2ncc(-c3cccc(C(F)(F)F)c3)n2c1,-3.0,-24.2,31.1*,-0.7,5.2,0.1

# Screening data: PubChem BioAssay, The Scripps Research Institute Molecular Screening Center
